Results: paper PMC8419108 (Molecular Cancer Therapeutics, 2021)

What was measured:
[1] = biological target: KRAS^Q61R/CRAF^WT interaction (Homo sapiens, UniProt P01116+P04049, Q61R); assay: NanoBRET assay of Halo-KRAS^Q61R/Nano-CRAF^WT binding in live 293FT cells; assay type: cell-based
[2] = test system: RAS-deficient MEFs reconstituted with BRAF^V600E; assay: Immunoblot analysis of cell signaling in BRAF^V600E MEFs; assay type: cell-based, mouse; settings: 1 hour treatment
Summary of the method: (§1)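 RAS-deficient MEFs reconstituted with KRAS^Q61R or BRAF^V600E were grown in DMEM with 10% FBS at 37°C, 5% CO₂. Cells were plated at about 70% confluency and treated 48 h later for 1 h. They were lysed in NP-40 buffer (pH 8.0) for 15 min at 4°C, equalised by Bradford, and immunoblotted for pERK and total ERK. Blots are representative of ≥2 independent experiments.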

[3] = test system: RAS-deficient MEFs reconstituted with KRAS^Q61R; assay: Immunoblot/immunoprecipitation analysis of cell signaling in KRAS^Q61R MEFs; assay type: cell-based, mouse
Summary of the method: as §1

[4] = test system: MCF10A cells stably expressing Halo-KRAS^G12V; assay: Immunoblot analysis of cell signaling in KRAS^G12V-MCF10A cells; assay type: cell-based; settings: 1 hour treatment
KRAS^G12V or CRAF-RBD = assay: SPR analysis, result summarised over both targets; assay type: binding; settings: single dose 100 μmol/L or dose-response 100–1.56 μmol/L
KRAS^G12D = KRAS^G12D (Homo sapiens, UniProt P01116, G12D); assay: SPR binding to captured avi-KRAS^G12D-GppNHp; settings: GppNHp-loaded KRAS^G12D; 100–1.56 μmol/L
Summary of the method: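 Avi-KRAS^G12D (aa 2–188) loaded with GppNHp was captured on a Neutravidin-coupled CM5 chip in a Biacore S200. Compounds were injected as a 2-fold series from 100 to 1.56 µmol/L over 2,300 RU, or singly at 100 µmol/L over 3,800 RU. Buffer was HEPES pH 7.5 with NaCl, Tween 20, MgCl₂ and 2.5% DMSO. Reference-cell and buffer responses were subtracted, with DMSO-mismatch correction.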

CRAF-RBD = CRAF-RBD (Homo sapiens, UniProt P04049); assay: SPR binding to captured avi-CRAF-RBD; settings: 100–1.56 μmol/L
Summary of the method: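 Avi-tagged CRAF-RBD (aa 52–131) was captured on a Neutravidin-coupled CM5 chip in a Biacore S200. A 2-fold series from 100 to 1.56 µmol/L was injected over 1,785 RU, and single 100 µmol/L doses over 3,000 RU. Reference-cell and buffer responses were subtracted, and DMSO mismatches were corrected with a standard curve.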

CC(C)=CCC[C@]1(C)C=Cc2c(O)c3c(c(CC=C(C)C)c2O1)O[C@]12C(=C[C@@H]4C[C@H]1C(C)(C)O[C@@]2(C/C=C(/C)C(=O)O)C4=O)C3=O [Gambogic acid]
IC50 [1]: 1.7 µM

CN1C(=O)[C@]2(Cc3cn([C@]45C[C@@]67SS[C@@](CO)(C(=O)N6[C@H]4Nc4ccccc45)N(C)C7=O)c4ccccc34)SS[C@@]1(CO)C(=O)N2C [Chetomin]
IC50 [1]: 2.9 µM

CC(C)(C)CC(C)(C)NCC(O)COc1ccc(C(C)(C)c2ccc(OCC(O)CNC(C)(C)CC(C)(C)C)cc2)cc1.Cl (centres unmarked) [NSC145366]
pERK levels (ERK activation) [2]: suppressed pERK levels
pERK levels (ERK activation) ([3]; 1 hour treatment, immunoblot): inhibited ERK activation
pERK levels (ERK activation) [4]: inhibited ERK activation

CCOc1nc2cccc(C(=O)OC(C)OC(=O)OC3CCCCC3)c2n1Cc1ccc(-c2ccccc2-c2nnn[nH]2)cc1 (centres unmarked) [Candesartan cilexetil]
IC50 [1]: 5.4 µM

C[C@@H]1O[C@@H](O[C@H]2[C@H](O[C@H]3CO[C@@H](O[C@H]4CC[C@]5(C)[C@H]6CC[C@]78OC[C@@]9(CC[C@](C)(C=O)C[C@H]97)[C@H](O)C[C@@]8(C)[C@]6(C)CC[C@H]5C4(C)C)[C@H](O[C@@H]4O[C@H](CO)[C@@H](O)[C@H](O)[C@H]4O)[C@H]3O)O[C@H](CO)[C@@H](O)[C@@H]2O)[C@H](O)[C@H](O)[C@H]1O [Ardisiacrispin B]
IC50 [1]: 5 µM

CN1C(=O)[C@]23CC4=CC=C[C@H](O)[C@H]4N2C(=O)[C@@]1(CO)SS3 [Gliotoxin]
IC50 [1]: 2.8 µM
pERK levels (ERK activation) ([3]; 1 hour treatment, immunoblot): inhibit RAS-dependent ERK activation
pERK levels (ERK activation) [4]: inhibit RAS-dependent ERK activation

COc1cc(CCN)c2c(c1OC)SSSSS2 [Varacin]
IC50 [1]: 9.5 µM

COc1cc(/C=C(\C#N)C(N)=O)cc(CSc2nc3ccccc3s2)c1O [AG825]
pERK levels (ERK activation) [2]: pERK levels were reduced
BRAF/CRAF dimer formation (CRAF immunoprecipitation probed for BRAF) ([3]; 10 μmol/L for 1 hour): increase the detection of heterodimerized CRAF/BRAF complexes
pERK levels (ERK activation) ([3]; 1 hour treatment, immunoblot): increased RAS-dependent ERK activation
pERK levels (ERK activation) [4]: increased RAS-dependent ERK activation

Cc1cc2c(C(C)C)c(O)c(O)c(C=O)c2c(O)c1-c1c(C)cc2c(C(C)C)c(O)c(O)c(C=O)c2c1O [Gossypol]
IC50 [1]: 5.2 µM

C/C=C(/C)C(=O)O[C@H]1C(C)=C2[C@H]([C@@H]1OC(=O)CCCCCCC)[C@@](C)(OC(C)=O)C[C@H](OC(=O)CCC)[C@@]1(O)[C@H]2OC(=O)[C@@]1(C)O [Thapsigargin]
IC50 [1]: 14 µM

CC(C)(C)c1ccc(C(O)CCCN2CCC(C(O)(c3ccccc3)c3ccccc3)CC2)cc1 (centres unmarked) [Terfenadine]
IC50 [1]: 6 µM

CC(C)=C[C@H]1C[C@H](C)[C@]2(CC[C@]3(C)C[C@H]4[C@H](C(=O)C[C@@]4(C)O)/C(C=O)=C\C[C@H]32)O1 [Ophiobolin A]
SPR binding to KRAS or the CRAF-RBD (KRAS^G12V or CRAF-RBD): inability to detect binding
IC50 [1]: 1.08 µM
pERK levels (ERK activation) ([3]; 1 hour treatment, immunoblot): reduced pERK levels in a dose-dependent manner
phosphorylation of endogenous CRAF on S338 (pS338-CRAF) ([3]; 1 hour treatment, immunoblot): reduced the phosphorylation of CRAF on S338
pERK levels (ERK activation) [4]: dose-dependent decrease
pMEK levels (phosphorylation and activation of MEK) [4]: dose-dependent decrease
phosphorylation of endogenous CRAF on S338 (pS338-CRAF) [4]: reduced the phosphorylation of CRAF on S338

Clc1ccc(C(c2ccc(Cl)cc2)n2cc[n+](CC(OCc3ccc(Cl)cc3Cl)c3ccc(Cl)cc3Cl)c2)cc1 (centres unmarked) [Calmidazolium chloride]
IC50 [1]: 3.6 µM
SPR binding to KRAS^G12D (KRAS^G12D): non-selective and non-saturable binding
SPR binding to CRAF-RBD (CRAF-RBD): non-selective and non-saturable binding

CN(C)CCOc1ccc(-c2nc(-c3ccncc3)c(-c3ccc4c(c3)CC/C4=N\O)[nH]2)cc1 [SB590885]
increase of the Halo-KRAS^Q61R/Nano-CRAF^WT interaction (BRET signal) ([1]; 0.5 and 1 μmol/L for 4 hours, normalized BRET signal): approximately 35%

Swinhopeptolide
SPR binding to KRAS^G12D (KRAS^G12D): slow on/off rates and possible non-specific binding
SPR binding to CRAF-RBD (CRAF-RBD): slow on/off rates and possible non-specific binding

CN1CCN(CCCN2c3ccccc3Sc3ccc(C(F)(F)F)cc32)CC1 [Trifluoperazine]
IC50 [1]: 14.3 µM
